# Screening results deposited in PubChem BioAssay by several laboratories.
# NPY2 pot ag = NPY-Y2 potentiators or agonists, primary screen, cell-based; Neuropeptide Y receptor type 2 (Homo sapiens), P49146; cells expressing NPY-Y2, potentiator/agonist read-out; activation, % at 3.6 µM; 220,000 compounds, 0.45% hits; in the data active means activation above about 27%;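 further: cells stimulated with NPY near EC25 plus isoproterenol at EC100; 0% = vehicle plus submaximal agonist and 100% = vehicle plus saturating agonist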
# b-catenin transl = modulators of beta-catenin nuclear translocation, primary screen, imaging, HeLa cells, immunofluorescence, high-content; 190,000 compounds, 0.3% hits; AID 1665, 2009; nuclear translocation activity, % at 5 µM;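 active means nuclear translocation activity above 50% at 5 µM, with a well cell count of 50 or more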;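 further: per-cell ratio of nuclear to cytoplasmic median beta-catenin stain intensity; plate controls were DMSO negative control for no effect and GSK-3 inhibitor IX positive control for full effect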
#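 Assay system: human HeLa cells, native beta-catenin; doses: 5 µM primary, 0.02–20 µM confirmation; incubation: compound treatment 24 h, 37°C, 5% CO2; technique: fluorescence imaging of beta-catenin antibody stain plus DAPI; measure: % activation, nuclear-to-cytoplasmic median beta-catenin signal ratio per cell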
# NPY Y1 blocker = NPY-Y1 receptor antagonists, primary screen, cell-based. Neuropeptide Y receptor type 1 (Homo sapiens), P25929. HEK293-CNG Y1 cells, membrane potential fluorescence; NPY at EC95, then isoproterenol. inhibition, % at 3.6 µM. 200,000 compounds, 1% hits;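 active means inhibition above the campaign mean inhibition of all tested compounds plus 3 SD, cut at about 20% in these data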;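 further: 0% = DMSO wells given NPY plus isoproterenol and 100% = isoproterenol alone without NPY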
# Target sequence (P25929 whole entry, looked up): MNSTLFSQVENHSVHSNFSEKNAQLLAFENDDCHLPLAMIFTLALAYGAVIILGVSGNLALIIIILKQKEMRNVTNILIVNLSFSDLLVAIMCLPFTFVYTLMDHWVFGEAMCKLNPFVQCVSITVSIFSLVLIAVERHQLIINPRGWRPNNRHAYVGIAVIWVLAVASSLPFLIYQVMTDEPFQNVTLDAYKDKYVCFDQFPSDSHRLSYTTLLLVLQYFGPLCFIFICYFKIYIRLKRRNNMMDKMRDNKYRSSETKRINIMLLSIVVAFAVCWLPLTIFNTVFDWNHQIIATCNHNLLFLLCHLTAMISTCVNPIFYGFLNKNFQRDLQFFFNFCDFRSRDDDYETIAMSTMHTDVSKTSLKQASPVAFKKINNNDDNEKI
#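 Benchmarks – high control isoproterenol alone, low control NPY with isoproterenol · Material – HEK293 Y1/CNG channel cell line · Times – dye 3 h, compound 60 min room temperature, stimulation 45 min · Probe or stimulus – NPY (25 nM), isoproterenol (1 µM), Ro 20-1724 (25 µM) · Evaluation – % inhibition of NPY effect · Signal – fluorescence, membrane potential probe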
# NPY-Y1 PAM-ag = NPY-Y1 receptor potentiators or agonists, primary screen, cell-based. Neuropeptide Y receptor type 1 (Homo sapiens), P25929. NPY-Y1 expressing cells, potentiator/agonist activation. activation, % at 3.6 µM. 220,000 compounds, 0.37% hits. AID 1304, 2008; in the data active means activation above about 33%, passing the limit was not always enough;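 further: cells stimulated with NPY at EC10 then isoproterenol at EC100; 0% = low agonist plus stimulus and 100% = saturating agonist plus stimulus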
# NPY-Y2 antag = NPY-Y2 receptor antagonists, primary screen, cell-based; Neuropeptide Y receptor type 2 (Homo sapiens), P49146; NPY-Y2 expressing cells, antagonist mode; inhibition, % at 2.7 µM; 140,000 compounds, 0.99% hits; AID 793, 2007; in the data active means inhibition above about 17%;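 further: 0% = vehicle with agonist challenge and 100% = reference antagonist with challenge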
# MT stabilizer = microtubule stabilizers in HeLa cells, primary screen, imaging, high-content imaging | HeLa tubulin immunostaining HCS, 24 h; share of cells brighter than vehicle mean+2SD | % tubulin-high responders, % at 10 µM | 200,000 compounds, 0.83% hits | AID 2205, 2009;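 active means plate Z-score above 3 for both tubulin-high and condensed-nucleus cell shares, with cell loss under 80%, at 10 µM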;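 further: anti alpha tubulin signal scored within the nucleus-defined area of each cell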
# NPY-Y2 confirm = NPY-Y2 potentiators or agonists, confirmation, cell-based; activation, % at 3.6 µM; cell-based NPY-Y2 potentiator/agonist assay; shares compounds with NPY2 pot ag; 450 compounds, 20% hits; in the data active means activation above about 33%
# NPY-Y1 counter = NPY-Y1 potentiators or agonists, counter-screen for NPY-Y2 potentiator project, cell-based, fluorescence; 450 compounds, 20% hits; shares compounds with NPY2 pot ag; Y1 HEK293-CNG cells, membrane potential fluorescence; activation, % at 3.6 µM; in the data active means activation above about 45%;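 further: cells stimulated with submaximal NPY then isoproterenol with phosphodiesterase inhibitor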
# NPY-Y1 ag 2 = NPY-Y1 direct agonists, selectivity assay for NPY-Y2 potentiator project, cell-based, fluorescence; HEK293 Y1-CNGC, membrane potential fluorescence, agonism; shares compounds with NPY2 pot ag; AID 1702, 2009; activation, % at 3.6 µM; 450 compounds, 37% hits;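 active means activation above the mean of DMSO-only control wells plus 3 SD, cut at about 18% in these data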;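 further: cells stimulated with 1 µM isoproterenol plus the PDE inhibitor Ro 20-1724; 0% = isoproterenol with DMSO and no NPY and 100% = 40 nM NPY; Y1 agonists lower the membrane potential dye signal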
# CNGC inh = CNGC cAMP sensor activity inhibitors, counter-screen for NPY-Y2 potentiator project, cell-based, HEK293-CNG parental, membrane potential fluorescence. shares compounds with NPY2 pot ag. isoproterenol cAMP. inhibition, % at 3.6 µM. 450 compounds, 32% hits. AID 1703, 2009;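 active means inhibition above the control-well mean plus 3 SD of those wells, cut at about 22% in these data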;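 further: 0% = DMSO with isoproterenol and 100% = DMSO without isoproterenol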
# NPY-Y2 ag 2 = NPY-Y2 direct agonists, counter-screen for NPY-Y2 potentiator project, cell-based, fluorescence; shares compounds with NPY2 pot ag; HEK293 Y2/CNGC cells, membrane potential fluorescence, agonist mode; activation, % at 3.6 µM; 450 compounds, 56% hits;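 active means activation above the mean of solvent-only control wells plus 3 SD, cut at about 10% in these data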;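 further: cells stimulated by isoproterenol with no NPY added so direct agonism is tested; 0% = DMSO with isoproterenol alone and 100% = NPY at EC100 plus isoproterenol; agonism lowers probe fluorescence through less cAMP and CNG channel opening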
# * marks the source's active call; other numbers are inactive results; nt = no result shown. A selection: hits, their analogues and other compounds. The true share with any hit is near 2.6%.
SMILES,NPY2 pot ag,b-catenin transl,NPY Y1 blocker,NPY-Y1 PAM-ag,NPY-Y2 antag,MT stabilizer,NPY-Y2 confirm,NPY-Y1 counter,NPY-Y1 ag 2,CNGC inh,NPY-Y2 ag 2
COc1ccc(NS(=O)(=O)c2ccc(NC(=O)c3ccc(CN4CCOCC4)cc3)cc2)cc1,24*,0,6,-4,nt,1,-8,-50,-31,-8,-5
COc1ccccc1OCC(=O)Nc1nonc1NC(=O)COc1ccccc1OC,14,0,3,-13,3,3,nt,nt,nt,nt,nt
O=C1COc2ccc(C(=O)COC(=O)c3cc(S(=O)(=O)NCc4ccccc4)ccc3O)cc2N1,98*,-1,nt,12,nt,nt,-8,-9,-16,2,5
Cc1c(NS(C)(=O)=O)cccc1-c1nc2cccnc2s1,3,-1,nt,20,nt,nt,nt,nt,nt,nt,nt
C/C(=N\NC(=O)c1cc(-c2ccc(C)s2)[nH]n1)c1ccco1,-3,1,12,14,5,10,nt,nt,nt,nt,nt
O=C(Cc1ccccc1)N/N=C/c1ccccc1Cl,0,0,5,3,3,2,nt,nt,nt,nt,nt
OCC1C2c3ccccc3C(c3ccccc32)C1CO (centres undefined),-12,-1,nt,2,nt,nt,nt,nt,nt,nt,nt
N#C/C(=N\Nc1ccc(Cl)c(Cl)c1)C(=O)C1CC1,63*,0,nt,13,nt,nt,3,-38,-7,-9,5
O=C(COC(=O)c1ccco1)Nc1nc2ccc([N+](=O)[O-])cc2s1,42*,0,nt,30,nt,nt,31,50*,53*,40*,49*
CCCCCCSc1nc(O)c(C2OC(=O)c3c2ccc(OC)c3OC)c(=O)n1-c1ccccc1 (centres undefined),-7,nt,12,-42,9,1,nt,nt,nt,nt,nt
Cc1ccc(/C=C/C(O)=C2/C(=O)N(C)C3(C)CC2c2ccccc2O3)cc1 (centres undefined),-3,7,19,-7,7,8,nt,nt,nt,nt,nt
CCOC(=O)c1ccc(-n2c(=S)sc3c(=O)[nH]c(C)nc32)cc1,35*,-1,-8,28,4,2,6,11,11,-7,12*
O=C(CCl)N=c1sccn1Cc1cccc2ccccc12,27*,0,-2,8,nt,3,-4,-8,-11,14,3
C#CC(=O)N(c1ccc(OC)cc1OC)C(C(=O)NC1CCCC1)c1cccs1 (centres undefined),35*,32,-7,15,nt,2,11,40,16,48*,21*
COc1nc(/C=C/N(C)C)c([N+](=O)[O-])c(OC)n1,102*,-3,nt,28,nt,nt,-1,-3,-6,-18,-10
Clc1ccc(OCc2nnc(SCc3nc4ccccc4[nH]3)n2Cc2ccco2)cc1,40*,2,-8,41,1,3,6,-1,-5,10,14*
